pIC50: −log10 of the molar value. Converted amounts (≈) assume the structure as drawn. The source made the active and inactive calls. The rule behind the calls is not given here.
Experiments:
Staphylococcus aureus [1] = test: Antibacterial activity against methicillin-resistant Staphylococcus aureus EMRSA15 measured after overnight incubation by microbroth dilution method; format: functional
In short: (§1)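 Microbroth dilution: DMSO stocks diluted in water, 2-fold series. Overnight TSB cultures back-diluted to OD 0.01 and mixed 1:1 with compound. Incubated overnight at 37 °C; MIC taken as lowest concentration without visible growth (<0.1 OD600). Run in duplicate; matching DMSO levels checked for effect on growth.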

Staphylococcus aureus [2] = test: Antibacterial activity against methicillin-sensitive Staphylococcus aureus ATCC 9144 measured after overnight incubation by microbroth dilution method; format: functional; in short: as §1
Staphylococcus aureus [3] = test: Antibacterial activity against methicillin-resistant Staphylococcus aureus MRSA252 measured after overnight incubation by microbroth dilution method; format: functional; in short: as §1
Enterococcus faecalis [4] = test: Antibacterial activity against vancomycin resistant Enterococcus faecalis NCTC12204 measured after overnight incubation by microbroth dilution method; format: functional; in short: as §1
Enterococcus faecalis [5] = test: Antibacterial activity against vancomycin sensitive Enterococcus faecalis NCTC775 measured after overnight incubation by microbroth dilution method; format: functional; in short: as §1
Enterococcus faecalis [6] = test: Antibacterial activity against vancomycin resistant Enterococcus faecalis NCTC12201 measured after overnight incubation by microbroth dilution method; format: functional; in short: as §1
DNA gyrase = DNA gyrase (Staphylococcus aureus, UniProt P0A0K8+P20831, S84L); test: Inhibition of Staphylococcus aureus DNA gyrase S84L mutant; format: protein-complex assay
Acinetobacter baumannii [7] = test: Antibacterial activity against Acinetobacter baumannii ATCC 17978 measured after overnight incubation in presence of polymyxin B nonapeptide by microbroth dilution method; format: functional
Escherichia coli [8] = test: Antibacterial activity against Escherichia coli NCTC12923 measured after overnight incubation in presence of phenylalanine arginine beta-naphthylamide by microbroth dilution method; format: functional
In short: (§2)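 Microbroth dilution MIC. Compound DMSO stocks were diluted in water as a 2-fold series. Overnight TSB cultures were back-diluted to OD 0.01 and mixed 1:1 with compound. Plates were incubated overnight at 37 °C. MIC was the lowest concentration without visible growth (<0.1 OD600), run in duplicate.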

Staphylococcus aureus [9] = test: Antibacterial activity against Staphylococcus aureus NCTC13616 assessed as generation of drug resistance at 2 times MIC measured after 48 hrs by agar-based microbroth dilution method; format: functional
In short: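 Agar method: exponentially growing bacteria, in known numbers, plated on agar with doubling compound concentrations at and above the MIC; incubated 48 hours. Colonies growing above the MIC were picked and re-tested by microbroth MIC for raised resistance. Resistance frequency reported at 2xMIC.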

Acinetobacter baumannii [10] = test: Antibacterial activity against Acinetobacter baumannii AYE measured after overnight incubation in presence of polymyxin B nonapeptide by microbroth dilution method; format: functional
Staphylococcus aureus [11] = test: Antibacterial activity against methicillin resistant Staphylococcus aureus NCTC13616 measured after overnight incubation by microbroth dilution method; format: functional; in short: as §1
Klebsiella pneumoniae [12] = test: Antibacterial activity against Klebsiella pneumoniae NCTC13368 measured after overnight incubation in presence of polymyxin B nonapeptide by microbroth dilution method; format: functional
Staphylococcus aureus [13] = test: Antibacterial activity against methicillin sensitive Staphylococcus aureus NCTC 6571 measured after overnight incubation by microbroth dilution method; format: functional; in short: as §1
HeLa = test: Cytotoxicity again human HeLa cells measured after 24 hrs by XTT assay; format: cell-based
In short: (§3)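 Cells were grown in EMEM with glutamine, 10% FBS and non-essential amino acids at 37 °C, 10% CO2. Seeding was 1 x 10^5 cells/mL (HEK293) or 4 x 10^4 cells/mL (HeLa), then 24 h adherence. Doubling compound dilutions were applied for 24 h. XTT/PMS was added for 4 h in the dark, with absorbance read at 450 nm. Untreated cells were the 100% control and water-treated cells the 0% control; IC50 was fitted.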

Klebsiella pneumoniae [14] = test: Antibacterial activity against Klebsiella pneumoniae M6 measured after overnight incubation in presence of polymyxin B nonapeptide by microbroth dilution method; format: functional
HEK293 = test: Cytotoxicity again human HEK293 cells measured after 24 hrs by XTT assay; format: cell-based; settings: HEK293, 24 h; in short: as §3
Acinetobacter baumannii [15] = test: Antibacterial activity against Acinetobacter baumannii AYE measured after overnight incubation in presence of phenylalanine arginine beta-naphthylamide by microbroth dilution method; format: functional; in short: as §2
Klebsiella pneumoniae [16] = test: Antibacterial activity against Klebsiella pneumoniae M6 measured after overnight incubation in presence of phenylalanine arginine beta-naphthylamide by microbroth dilution method; format: functional; in short: as §2
Acinetobacter baumannii [17] = test: Antibacterial activity against Acinetobacter baumannii AYE measured after overnight incubation by microbroth dilution method; format: functional; in short: as §2
Pseudomonas aeruginosa [18] = test: Antibacterial activity against Pseudomonas aeruginosa PAO1 measured after overnight incubation in presence of phenylalanine arginine beta-naphthylamide by microbroth dilution method; format: functional; in short: as §2
Staphylococcus aureus [19] = test: Bacteriostatic activity against methicillin resistant Staphylococcus aureus NCTC13616 at 4 times MIC measured at 0 to 24 hrs by time kill assay
Klebsiella pneumoniae [20] = test: Antibacterial activity against Klebsiella pneumoniae NCTC13368 measured after overnight incubation in presence of phenylalanine arginine beta-naphthylamide by microbroth dilution method; format: functional; in short: as §2
Staphylococcus aureus [21] = test: Antibacterial activity against methicillin resistant Staphylococcus aureus NCTC13277 measured after overnight incubation by microbroth dilution method; format: functional; in short: as §1
Escherichia coli [22] = test: Antibacterial activity against Escherichia coli NCTC12923 measured after overnight incubation by microbroth dilution method; format: functional; in short: as §2
Klebsiella pneumoniae [23] = test: Antibacterial activity against Klebsiella pneumoniae M6 measured after overnight incubation by microbroth dilution method; format: functional; in short: as §2
Pseudomonas aeruginosa [24] = test: Antibacterial activity against Pseudomonas aeruginosa NCTC13437 measured after overnight incubation by microbroth dilution method; format: functional; in short: as §2
Enterococcus faecalis [25] = test: Bacteriostatic activity against vancomycin resistant Enterococcus feacalis NCTC12204 at 4 times MIC measured at 0 to 24 hrs by time kill assay
Klebsiella pneumoniae [26] = test: Antibacterial activity against Klebsiella pneumoniae NCTC13368 measured after overnight incubation by microbroth dilution method; format: functional; in short: as §2
Acinetobacter baumannii [27] = test: Antibacterial activity against Acinetobacter baumannii ATCC 17978 measured after overnight incubation by microbroth dilution method; format: functional; in short: as §2
Escherichia coli [28] = test: Antibacterial activity against Escherichia coli NCTC12923 measured after overnight incubation in presence of polymyxin B nonapeptide by microbroth dilution method; format: functional
Pseudomonas aeruginosa [29] = test: Antibacterial activity against Pseudomonas aeruginosa PAO1 measured after overnight incubation in presence of polymyxin B nonapeptide by microbroth dilution method; format: functional
[30] = Inhibition of Staphylococcus aureus DNA gyrase subunit A2B2 using relaxed pBR322 DNA as substrate measured after 30 mins in presence of ATP by ethidium bromide-based gel electrophoresis
In short: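 Supercoiling assay with S. aureus wild-type or S84L gyrase and relaxed pBR322, with or without varying compound, at 37 °C for 30 min. The reaction was stopped with STEB and extracted with chloroform:isoamyl alcohol (24:1). The aqueous phase was run on a 1% agarose gel and the supercoiled band quantified. IC50 came from at least three independent replicates.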

Enterococcus faecium = test: Antibacterial activity against Enterococcus faecium NCTC12204 assessed as generation of drug resistance at 2 times MIC measured after 48 hrs by agar-based microbroth dilution method
Pseudomonas aeruginosa [31] = test: Antibacterial activity against Pseudomonas aeruginosa PAO1 measured after overnight incubation by microbroth dilution method; format: functional; in short: as §2
Acinetobacter baumannii [32] = test: Antibacterial activity against Acinetobacter baumannii ATCC 17978 measured after overnight incubation in presence of phenylalanine arginine beta-naphthylamide by microbroth dilution method; format: functional; in short: as §2
Pseudomonas aeruginosa [33] = test: Antibacterial activity against Pseudomonas aeruginosa NCTC13437 measured after overnight incubation in presence of polymyxin B nonapeptide by microbroth dilution method; format: functional
Pseudomonas aeruginosa [34] = test: Antibacterial activity against Pseudomonas aeruginosa NCTC13437 measured after overnight incubation in presence of phenylalanine arginine beta-naphthylamide by microbroth dilution method; format: functional; in short: as §2

Compound | MIC (Staphylococcus aureus [1]) | MIC (Staphylococcus aureus [2]) | MIC (Staphylococcus aureus [3]) | MIC (Enterococcus faecalis [4]) | MIC (Enterococcus faecalis [5]) | MIC (Enterococcus faecalis [6]) | MIC (Acinetobacter baumannii [7]) | MIC (Acinetobacter baumannii [10]) | MIC (Staphylococcus aureus [11]) | MIC (Klebsiella pneumoniae [12]) | MIC (Staphylococcus aureus [13]) | MIC (Klebsiella pneumoniae [14]) | MIC (Acinetobacter baumannii [17]) | MIC (Staphylococcus aureus [21]) | MIC (Escherichia coli [22]) | MIC (Klebsiella pneumoniae [23]) | MIC (Pseudomonas aeruginosa [24]) | MIC (Klebsiella pneumoniae [26]) | MIC (Acinetobacter baumannii [27]) | MIC (Pseudomonas aeruginosa [31]) | other results
Cc1cc(CNCc2ccccc2)c(C)n1-c1ccc(F)cc1 | > 128 µg/mL | > 128 µg/mL | 64 µg/mL (≈ 208 µM) | 32 µg/mL (≈ 104 µM) | 64 µg/mL (≈ 208 µM) | 64 µg/mL (≈ 208 µM) |  |  |  |  |  |  |  |  |  |  |  |  |  |  | 
Cc1c(CNC2CCCCCC2)cc(-c2ccc(Cl)cc2)n1-c1ccc(C(C)C)cc1 |  |  |  | 2 µg/mL (≈ 4.6 µM) | 2 µg/mL (≈ 4.6 µM) | 2 µg/mL (≈ 4.6 µM) | 2 µg/mL | 4 µg/mL | 4 µg/mL (≈ 9.19 µM) | > 128 µg/mL | 4 µg/mL (≈ 9.19 µM) | > 128 µg/mL | > 128 µg/mL | 4 µg/mL (≈ 9.19 µM) | > 128 µg/mL | > 128 µg/mL | > 128 µg/mL | > 128 µg/mL | 32 µg/mL (≈ 73.6 µM) | > 128 µg/mL | pIC50 (DNA gyrase): 4.36; MIC (Escherichia coli [8]): 8 µg/mL; Activity (Staphylococcus aureus [9]): <7.6e-08; IC50 (HeLa): 1.95 to 2.83 µg/mL (≈ 4.48 to 6.5 µM); IC50 (HEK293): 1.95 to 2.83 µg/mL (≈ 4.48 to 6.5 µM); MIC (Acinetobacter baumannii [15]): 4 µg/mL; MIC (Klebsiella pneumoniae [16]): > 128 µg/mL; MIC (Pseudomonas aeruginosa [18]): 128 µg/mL; Activity (Staphylococcus aureus [19]): Active; MIC (Klebsiella pneumoniae [20]): > 128 µg/mL; Activity (Enterococcus faecalis [25]): Active; MIC (Escherichia coli [28]): 2 µg/mL; MIC (Pseudomonas aeruginosa [29]): 16 µg/mL; IC50 [30]: 15.49 µg/mL; Activity (Enterococcus faecium): <9.4e-08; MIC (Acinetobacter baumannii [32]): 4 µg/mL; MIC (Pseudomonas aeruginosa [33]): 16 µg/mL; MIC (Pseudomonas aeruginosa [34]): > 128 µg/mL
Cc1c(CNC2CCCCC2)cc(-c2ccc(Cl)cc2)n1-c1ccc(Cl)cc1 |  |  |  | 2 µg/mL (≈ 4.84 µM) | 4 µg/mL (≈ 9.68 µM) | 4 µg/mL (≈ 9.68 µM) | 4 µg/mL | 8 µg/mL | 4 µg/mL (≈ 9.68 µM) | > 128 µg/mL | 4 µg/mL (≈ 9.68 µM) | 64 µg/mL | 128 µg/mL (≈ 310 µM) | 4 µg/mL (≈ 9.68 µM) | > 128 µg/mL | > 128 µg/mL | > 128 µg/mL | > 128 µg/mL | 64 µg/mL (≈ 155 µM) | > 128 µg/mL | MIC (Pseudomonas aeruginosa [29]): > 128 µg/mL; MIC (Pseudomonas aeruginosa [33]): 32 µg/mL
Cc1c(CNC2CCCCC2)cc(-c2ccc(C(C)(C)C)cc2)n1-c1ccc(Cl)cc1 |  |  |  | 2 µg/mL (≈ 4.6 µM) | 4 µg/mL (≈ 9.19 µM) | 2 µg/mL (≈ 4.6 µM) |  |  | 4 µg/mL (≈ 9.19 µM) |  | 4 µg/mL (≈ 9.19 µM) |  | > 128 µg/mL | 4 µg/mL (≈ 9.19 µM) | > 128 µg/mL | > 128 µg/mL | > 128 µg/mL | > 128 µg/mL | > 128 µg/mL | > 128 µg/mL | 
Cc1cc(CN2CCN(C3C4CC5CC(C4)CC3C5)CC2)c(C)n1-c1ccc(C(C)C)cc1 (centres undefined) | 32 µg/mL (≈ 71.8 µM) | 32 µg/mL (≈ 71.8 µM) | 32 µg/mL (≈ 71.8 µM) | 8 µg/mL (≈ 17.9 µM) | 16 µg/mL (≈ 35.9 µM) | 8 µg/mL (≈ 17.9 µM) |  |  |  |  |  |  |  |  |  |  |  |  |  |  | 
